AF4-AF9 inh: inhibitors of AF4 peptide binding to AF9, primary screen, biochemical, AlphaScreen, biotin-AF4 peptide, FLAG-AF9, single point. Protein AF-9 (Homo sapiens), P42568. inhibition, % at 10 µM. 0.47% of 350,000 active. AID 651704, 2012;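 active means every replicate reaching a set inhibition limit, whatever the replicate mean, cut at about 25% in these data; inconclusive means mean inhibition reaches that limit but some replicates miss it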;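 further: 0% = plate neutral control median and 100% = total signal loss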
Target sequence (P42568 whole entry, looked up): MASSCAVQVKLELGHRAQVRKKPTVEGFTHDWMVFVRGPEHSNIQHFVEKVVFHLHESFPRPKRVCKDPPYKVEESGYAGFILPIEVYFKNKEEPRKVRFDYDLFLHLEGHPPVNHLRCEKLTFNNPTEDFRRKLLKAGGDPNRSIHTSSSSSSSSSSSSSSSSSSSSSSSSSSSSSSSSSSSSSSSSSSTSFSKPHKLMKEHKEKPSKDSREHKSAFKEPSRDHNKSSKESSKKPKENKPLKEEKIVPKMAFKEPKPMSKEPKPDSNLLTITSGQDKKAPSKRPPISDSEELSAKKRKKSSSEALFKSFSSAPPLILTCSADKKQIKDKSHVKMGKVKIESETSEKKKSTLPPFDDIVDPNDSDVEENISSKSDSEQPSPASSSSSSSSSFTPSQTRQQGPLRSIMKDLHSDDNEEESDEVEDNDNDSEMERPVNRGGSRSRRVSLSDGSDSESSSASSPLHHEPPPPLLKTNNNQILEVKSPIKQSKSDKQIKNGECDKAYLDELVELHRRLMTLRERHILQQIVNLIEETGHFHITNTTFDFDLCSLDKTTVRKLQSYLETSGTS
EWS-Fli block: EWS/Fli-driven NR0B1 reporter inhibitors, primary screen, A673 cells, NR0B1 luciferase, luminescence, MLPCN library; viability-normalised; inhibition, % at 12.6 µM; 0.67% of 350,000 active; AID 651661, 2012;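 active means mean inhibition of at least 50% after viability correction, with every replicate also passing that limit; inconclusive means mean reaches 50% but only one of two replicates passes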;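 further: firefly luciferase signal divided by Alamar Blue viability fluorescence both relative to DMSO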
FN deposition inh: inhibitors of fibronectin matrix deposition, primary screen, AH1F cells, Alexa488-fibronectin fluorescence, plate reader; 0.086% of 350,000 active; AH1F fibroblasts, overnight; inhibition, % at 12.6 µM;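 active means mean inhibition across replicates of 30% or more, regardless of how many single replicates reach that level; inconclusive means mean under 30% yet at least half of replicates reach 30%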;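 further: positive control wells lacked labelled fibronectin entirely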
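Material: AH1F fibroblast monolayer depositing Alexa488-labelled fibronectin into matrix | Input: 10000 AH1F cells/well | Medium: DMEM plus 2% serum, read in PBS | Reagent: Alexa488-fibronectin, 24 nM final in well | Compound dosing: One dose per compound, pinned | Schedule: 1 h adhesion, overnight exposure | Measured by: Fluorescence at 485 nm excitation, 525 nm emission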
HIV Env fusion: inhibitors of HIV-1 Env-driven cell-cell fusion, primary screen, HeLa-JRFL effector, CEM21 target cells, luciferase; inhibition, % at 12.3 µM; 1.1% of 360,000 active; AID 651610, 2012;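 active means mean replicate inhibition score of at least 50 and every replicate individually at or above 50; inconclusive means only one of the two criteria met; inactive means mean below 50 and not all replicates reaching 50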;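 further: 0% = plate neutral controls and 100% = maraviroc near 300 nM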
Glyco luc inh: increase of ERlucT glycosylation luciferase signal, primary screen, N-linked glycosylation inhibitor project, D54 ERlucT cells, luminescence, set 2; D54 ERlucT glycosylation luciferase reporter, 24 h; percent of 100 nM tunicamycin response; reporter increase, % at 12.5 µM; 0.23% of 360,000 active;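 active means mean luciferase reporter signal, scaled so untreated is 0 and the glycosylation-blocking control 100, at or above a set limit in every replicate; inconclusive means mean reaches the limit but not every replicate does; inactive means mean below the limit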;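 further: luciferase carries N-glycosylation sites so blocking glycosylation raises the light; 0% = median of neutral control wells and 100% = median of 100 nM tunicamycin wells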
PAX8 inh HTS: inhibitors of PAX8-driven TPO luciferase reporter, primary screen, RMG-I cells, single concentration; SteadyGlo, 24 h; inhibition, % at 12.6 µM; 1.2% of 360,000 active; AID 652154, 2013;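 active means mean replicate inhibition at least 60% with every replicate also reaching 60%; inconclusive means only one of the two criteria is met; inactive means mean below 60% and not all replicates reaching 60%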;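 further: luciferase light reporting Pax8 driven TPO promoter activity; plate controls were median of neutral control wells for no effect and mitoxantrone controls for full effect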
An asterisk follows results filed as active; i = inactive; ? = inconclusive; . = no result shown; ! = not active in a repeat; [ ] = remark or other dose. Shown are actives, neighbours in structure and some others; about 2.5% of the full set was active somewhere.

SMILES	AF4-AF9 inh	EWS-Fli block	FN deposition inh	HIV Env fusion	Glyco luc inh	PAX8 inh HTS
CCCCC(=O)NC(c1ccccc1OC)c1ccc2cccnc2c1O (stereo not drawn)	5.9	40.1	12.4	-22.5	-11.7	87.7*
COCC#Cc1ccc2c(c1)O[C@@H](CN(C)S(=O)(=O)c1cccc(OC)c1)[C@@H](C)CN([C@@H](C)CO)S2(=O)=O	1.8	-0.2	-1.7	21.6[16.7 µM]	.	-13.2
Cc1ccnc(NC(=O)CCNC(=O)c2ccc(Br)cc2)c1	-4.5	-32.0	-2.9	56.7*	4.2	-57.8
Cc1ccccc1S(=O)(=O)N1CCCCN2[C@H](CO)[C@@H](c3ccc(-c4ccccc4)cc3)[C@@H]2C1	-4.2	0.4	.	.	.	14.0
CCCn1c2c(c(=N)c3c1CCC3)CCC2	.	21.4	-10.4	-25.9	5.3	18.9
CC(=O)C1(C)N(O)C(C)(C)C(c2ccco2)=[N+]1[O-] (stereo not drawn)	.	.	-2.1	58.3*	0.9	-9.3
CC(C)(C)n1ncc2c(=O)n(Cc3cccc(Cn4cnc5c(cnn5C(C)(C)C)c4=O)c3F)cnc21	2.3	35.2	22.3	92.4*	-6.4	79.5*
CC(C)NC(=O)N[C@@H]1CC[C@@H](CCn2cc(-c3ccccc3)nn2)O[C@@H]1CO	-2.3	-4.4	-10.1	-21.2[16.7 µM]	.	-9.8
CCOCC(=O)Nc1c(C(=O)N2CCN(c3ncccn3)CC2)oc2ccccc12	4.1	.	-1.5	-1.6	0.1	2.5
Cc1ccc(-n2nc(C)c3c(C)c(CCC(=O)Nc4ccc(CN5CCCC5)cc4)c(C)nc32)cc1	27.0*	31.4	7.4	14.8	-12.4	54.6
COc1cccc(/C=N/NC(=O)c2cc(-c3cccn3C)n[nH]2)c1	.	.	.	-41.4	4.2	.
COc1cc(/C=N/NC(=O)c2cc(-c3cccn3C)n[nH]2)cc(OC)c1OC	.	.	6.3	i	67.7*	.
CCc1ccc(Nc2n[n+](-c3ccccc3)c(-c3ccc(OCc4ccccc4)cc3)s2)cc1	5.2	5.7	-0.4	-54.7	-4.0	8.4
C[C@@H]1CCCCO[C@H](CN(C)Cc2ccncc2)[C@H](C)CN([C@H](C)CO)C(=O)c2cc(NC(=O)Nc3ccc(C(F)(F)F)cc3)ccc2O1	2.0	19.1	.	20.5[16.7 µM]	.	95.4*
CCOc1ccc(-c2nnc(SCC(=O)Nc3ccc4c(c3)c3ccccc3n4CC)n2N)cc1	.	.	.	-224.3	73.3*	36.1
COc1ccc(NC(=O)Nc2ccc3c(c2)C(=O)N([C@H](C)CO)C[C@H](C)[C@H](CN(C)Cc2ccncc2)O3)cc1	-6.7	27.9	.	.	.	-17.1
O=C1N[C@@H](Cc2ccccc2)COCc2cn(nn2)CC[C@@H]1Cc1ccc(-c2ccccc2)cc1	.	.	-10.4	.	.	.
O=C(Nc1ccccc1N1CCN(C(=O)c2ccccc2)CC1)c1ccc([N+](=O)[O-])o1	6.6	3.5	-9.4	-19.9	11.1	68.0*
N#C/C(=C/c1ccco1)C(N)=S	-8.1	-4.7	-12.1	-9.1	0.7	1.7
O=C(CCCN1C(=O)/C(=C/c2cccs2)SC1=S)Nc1cccc(O)c1	6.4	11.5	5.9	-17.0	-0.8	67.4*
Cc1ccccc1Cn1cnc2c(cnn2C(C)(C)C)c1=O	.	.	.	.	-2.5	.
Cc1ccc(-n2nnnc2-c2cnn(-c3ccc(F)cc3)c2C(F)(F)F)cc1	.	.	4.4	95.5*	-3.3	16.9
CCCN(C)C[C@@H]1Oc2cc(C#CC3CCCC3)ccc2S(=O)(=O)N([C@@H](C)CO)C[C@H]1C	3.4	-121.8	9.5	19.7[16.7 µM]	.	6.9
C[C@@H]1CCCCO[C@H](CN(C)Cc2ccccc2)[C@@H](C)CN([C@@H](C)CO)C(=O)c2cc(NS(=O)(=O)c3ccc(Cl)cc3)ccc2O1	5.5	7.0	-3.1	29.9[16.7 µM]	.	74.8*
CCCNC(=O)Nc1ccc2c(c1)C(=O)N(C)[C@H]1CC[C@@H](CC(=O)NCCCN(C)C)O[C@H]1CO2	-1.0	-14.9	6.3	.	.	-21.1
SMILES	AF4-AF9 inh	EWS-Fli block	FN deposition inh	HIV Env fusion	Glyco luc inh	PAX8 inh HTS
Cn1nnnc1Sc1ncnc2scc(-c3cccc4c3sc3ccccc34)c12	-1.4	10.7	-2.9	?	-3.0	88.3*
CC=Cc1ccc2n(c1=O)C[C@H]1[C@H](CO)[C@@H](C(=O)NCCCN(C)C)[C@@H]2N1C(=O)c1ccccc1 (mixture of isomers)	.	-7.2	.	.	.	-11.0
CSCCC(C(=O)N1CC2(C)CC1CC(C)(C)C2)N1C(=O)c2ccccc2C1=O (stereo not drawn)	.	.	-3.5	33.9*	1.2	10.8
C[C@H](CO)N1C[C@H](C)[C@@H](CN(C)C(=O)Nc2ccc(C(F)(F)F)cc2)Oc2c(NC(=O)Nc3ccccc3)cccc2C1=O	1.1	63.7*!	17.8	23.0[16.7 µM]	6.0	-6.5
COc1cc2c3nnc(-c4ccc(F)cc4)c-3cn(Cc3ccc(F)cc3)c2cc1OC	-1.3	35.1	-4.2	-13.5	-9.3	25.7
O=S(=O)(/C=C/C=C/S(=O)(=O)c1ccccc1)c1ccccc1	-6.4	65.2*	33.6*	-194.8	-19.9	117.1*
CCCN1C(=O)/C(=C2/C=Cc3ccccc3N2CC)SC1=S	26.3*	-40.0	9.9	-6.1	-2.1	19.5
C[C@@H]1CCCCO[C@@H](CN(C)Cc2ccc(C(=O)O)cc2)[C@@H](C)CN([C@@H](C)CO)C(=O)c2cc(NC(=O)Nc3cccc4ccccc34)ccc2O1	4.4	-2.7	.	2.1[16.7 µM]	.	-11.4
COc1nc(=O)n(C2C=CC(=O)O2)cc1F (stereo not drawn)	-1.6	1.2	1.1	-136.0	33.5*	28.8
Cc1cccc(-c2ccc([C@@H]3[C@@H](CO)N4C(=O)CN(C(=O)Cc5ccccn5)C[C@@H]34)cc2)c1	-0.4	3.9	.	.	.	9.6
COc1ccc2c3c(n(C)c2c1)[C@H](CO)N(Cc1ccccc1)CC31CCN(S(=O)(=O)c2ccc(C)cc2)CC1	-16.8	42.2	.	.	.	83.9*
CC(=Nc1ccccc1)c1sc2ccccc2c1O	25.8*	-46.4	.	.	-7.9	.
O=[N+]([O-])c1ccc(N/N=C/c2sc(N3CCOCC3)nc2-c2ccccc2)c(S(=O)(=O)Nc2ccccc2Cl)c1	.	.	-7.1	95.1*	-0.2	0.3
CCc1cccc(NC(=O)C2CCCN2S(=O)(=O)c2ccc3c(c2)CC(C)N3C(C)=O)c1 (stereo not drawn)	0.6	-0.4	5.5	60.9*	0.5	10.6
COc1ccccc1C(=O)Nc1ccc2c(c1)OC[C@H](C)N(C(C)=O)C[C@H](C)[C@H](OC)CN(C)C2=O	-2.6	10.0	8.0	60.0*[16.7 µM]	.	4.3
